Test results: publication PMC8592288 (Bioorganic chemistry, 2021)

Tests used:
RAW264.7 = test: Griess assay, NO in IFNγ/LPS-activated RAW264.7 macrophages; format: cell-based, mouse; conditions: INFγ/LPS activated RAW264.7; 1,25(OH)2D3 20 nM, CTA 5 and 20 μM; 24-hour treatment
IL-1β [1] = test: HTRF IL1β cytokine assay, supernatant of activated RAW264.7 macrophages; format: cell-based, mouse; conditions: INFγ/LPS activated RAW264.7; 1,25(OH)2D3 20 nM, CTA 20 μM
TRβ-LBD = TRβ-LBD (Homo sapiens, UniProt P10828); test: Fluorescence polarization coactivator binding assay; format: biochemical
Chain of TRβ-LBD (P10828 217-461 limits assumed): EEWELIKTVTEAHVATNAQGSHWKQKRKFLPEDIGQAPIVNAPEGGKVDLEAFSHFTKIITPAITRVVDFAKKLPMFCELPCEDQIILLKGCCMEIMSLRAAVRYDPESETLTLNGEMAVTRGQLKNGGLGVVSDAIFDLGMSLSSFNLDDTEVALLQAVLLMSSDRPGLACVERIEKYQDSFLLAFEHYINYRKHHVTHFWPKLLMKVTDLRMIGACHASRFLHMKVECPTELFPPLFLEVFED
Procedure, shortened: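 TRβ-LBD used at 0.8 μM, with 7 nM Texas Red-SRC2–2 peptide and 1 μM triiodothyronine. Incubated 3 h at room temperature; fluorescence polarization measured at Ex/Em 595/615 nm. Two independent experiments in quadruplicate.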

RARα = RARα (Homo sapiens, UniProt P10276); test: Gal4 hybrid reporter transcription assay in HEK293T cells; format: cell-based; conditions: 1 μM CTA, 16 h
Chain of RARα (P10276 183-417 limits assumed): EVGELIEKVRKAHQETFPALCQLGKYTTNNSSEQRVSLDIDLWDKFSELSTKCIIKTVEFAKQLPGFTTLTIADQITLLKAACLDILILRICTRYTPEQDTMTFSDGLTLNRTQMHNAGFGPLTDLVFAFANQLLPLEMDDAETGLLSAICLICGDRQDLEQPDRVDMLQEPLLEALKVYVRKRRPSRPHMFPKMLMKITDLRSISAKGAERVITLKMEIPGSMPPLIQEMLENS
Procedure, shortened: (§1)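 HEK293T cells transfected using Lipofectamine LTX with pFR-Luc, pRL-SV40 and pFA-CMV plasmids encoding Gal4 fusions of the human receptor LBDs. Cells then held 16 h in OptiMEM with penicillin/streptomycin, 1 μM test compound and 0.1% DMSO. Dual-Glo luciferase read-out. Controls: 0.1% DMSO, and 1 μM TO901317 or 1 μM tretinoin as reference agonists. Duplicates, four independent repeats.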

iNOS = test: RT-PCR of iNOS in IFNγ/LPS-activated RAW264.7 macrophages; format: cell-based, mouse; conditions: INFγ/LPS activated RAW264.7, CTA 5 and 20 μM
LXR β = LXR β (Homo sapiens, UniProt P55055); test: Gal4 hybrid reporter transcription assay in HEK293T cells; format: cell-based; conditions: 1 μM CTA, 16 h
Chain of LXR β (P55055 222-460 limits assumed): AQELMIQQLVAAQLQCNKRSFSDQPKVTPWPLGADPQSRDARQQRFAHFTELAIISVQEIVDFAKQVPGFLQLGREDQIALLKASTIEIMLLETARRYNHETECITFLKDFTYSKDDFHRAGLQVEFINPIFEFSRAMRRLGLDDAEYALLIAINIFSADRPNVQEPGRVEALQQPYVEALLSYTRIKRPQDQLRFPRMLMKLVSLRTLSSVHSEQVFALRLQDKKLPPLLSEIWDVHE
Procedure, shortened: as §1

CYP24A1 [2] = test: RT-PCR of VDR target gene CYP24A1 in Caco2 cells; format: cell-based, human
VDR [3] = molecular target: T1, VDR (Homo sapiens, UniProt P11473); test: VDR transcription assay in the presence of 100 nM 1,25; format: cell-based
T1 sequence (P11473 1-427): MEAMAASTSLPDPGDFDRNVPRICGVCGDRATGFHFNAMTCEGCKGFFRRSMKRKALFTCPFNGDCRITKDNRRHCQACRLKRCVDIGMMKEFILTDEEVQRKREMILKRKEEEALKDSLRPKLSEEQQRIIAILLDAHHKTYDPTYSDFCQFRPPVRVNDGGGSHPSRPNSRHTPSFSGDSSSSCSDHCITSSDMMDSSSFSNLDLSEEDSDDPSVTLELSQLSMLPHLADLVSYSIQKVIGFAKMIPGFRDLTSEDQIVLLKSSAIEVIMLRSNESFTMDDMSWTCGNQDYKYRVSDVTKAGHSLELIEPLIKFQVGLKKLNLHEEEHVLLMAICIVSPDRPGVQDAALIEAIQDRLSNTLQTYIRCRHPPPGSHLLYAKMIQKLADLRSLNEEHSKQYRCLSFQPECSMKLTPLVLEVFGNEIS

ERα-LBD = ERα-LBD (Homo sapiens, UniProt P03372); test: Fluorescence polarization coactivator binding assay; format: biochemical
Chain of ERα-LBD (P03372 311-547 limits assumed, species assumed): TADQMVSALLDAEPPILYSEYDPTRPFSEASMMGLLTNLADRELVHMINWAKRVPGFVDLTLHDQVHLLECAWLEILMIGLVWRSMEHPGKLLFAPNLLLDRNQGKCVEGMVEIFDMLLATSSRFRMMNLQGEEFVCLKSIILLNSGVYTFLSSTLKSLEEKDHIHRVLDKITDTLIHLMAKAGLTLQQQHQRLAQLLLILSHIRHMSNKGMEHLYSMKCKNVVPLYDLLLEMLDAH
Procedure, shortened: (§2)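 For ERα and ERβ, 1 μM LBD was mixed with 7 nM Texas Red-SRC2–2 coactivator peptide and 100 nM estradiol. After 3 h at room temperature, fluorescence polarization was read at Ex/Em 595/615 nm. Two independent experiments in quadruplicate.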

GST-hPXR-LBD = GST-hPXR-LBD (Homo sapiens, UniProt O75469); test: TR-FRET competition assay for PXR; format: binding; conditions: CTA at 10 or 50 μM
Chain of GST-hPXR-LBD (O75469 146-433 limits assumed): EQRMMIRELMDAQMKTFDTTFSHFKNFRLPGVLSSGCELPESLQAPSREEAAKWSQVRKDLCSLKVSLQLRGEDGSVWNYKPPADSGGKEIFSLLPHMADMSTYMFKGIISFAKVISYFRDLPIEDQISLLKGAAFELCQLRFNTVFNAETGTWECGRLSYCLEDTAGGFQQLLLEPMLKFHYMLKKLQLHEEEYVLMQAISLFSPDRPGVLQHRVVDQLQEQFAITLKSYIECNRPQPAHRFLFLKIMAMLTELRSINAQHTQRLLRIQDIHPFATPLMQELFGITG
Procedure, shortened: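 TR-FRET competition in pH 7.5 buffer (50 mM Tris, 50 mM KCl, 20 mM MgCl2, 1 mM CHAPS, 0.1 mg/mL BSA, 0.05 mM DTT). Test compound added in DMSO (0.4% final); TO901317 as positive control. After 30 min, excitation 340 nm, ratio 520/490 nm ×10000. n = 8.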

[4] = test system: ligand binding domain (LBD) of the VDR; conditions: two-hybrid assay; cited from earlier work
HEK293 cells = test: Viability assay, CellTiter-Glo; format: cell-based; conditions: HEK293, 18 h exposure
Procedure, shortened: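 HEK293 cells transfected and dosed as in the VDR transcription assay. After 18 h at 37 °C, 5% CO2, CellTiter-Glo luminescence measured (intracellular ATP). Eight measurements per concentration, averaged with SEM. LD50 derived by non-linear regression.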

hFXR = hFXR (Homo sapiens, UniProt Q96RI1); test: FXR transcription assay, BSEP-luciferase in HeLa cells; format: cell-based; conditions: 24 h
Chain of hFXR (Q96RI1 whole entry): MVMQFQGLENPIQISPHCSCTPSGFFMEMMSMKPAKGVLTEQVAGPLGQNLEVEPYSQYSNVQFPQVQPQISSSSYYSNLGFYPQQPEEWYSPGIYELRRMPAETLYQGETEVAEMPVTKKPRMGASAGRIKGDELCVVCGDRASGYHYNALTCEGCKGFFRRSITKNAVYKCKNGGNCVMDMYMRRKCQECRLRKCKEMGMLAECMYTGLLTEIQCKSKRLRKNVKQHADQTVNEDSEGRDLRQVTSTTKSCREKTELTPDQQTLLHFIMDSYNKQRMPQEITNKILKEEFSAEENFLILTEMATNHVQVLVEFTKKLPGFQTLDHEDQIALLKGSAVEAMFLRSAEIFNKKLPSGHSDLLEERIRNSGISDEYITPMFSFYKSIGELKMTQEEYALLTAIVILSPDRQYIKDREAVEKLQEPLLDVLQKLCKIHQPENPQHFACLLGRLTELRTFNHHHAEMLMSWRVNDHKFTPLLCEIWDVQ
Chain of hFXR (P19793 whole entry partner): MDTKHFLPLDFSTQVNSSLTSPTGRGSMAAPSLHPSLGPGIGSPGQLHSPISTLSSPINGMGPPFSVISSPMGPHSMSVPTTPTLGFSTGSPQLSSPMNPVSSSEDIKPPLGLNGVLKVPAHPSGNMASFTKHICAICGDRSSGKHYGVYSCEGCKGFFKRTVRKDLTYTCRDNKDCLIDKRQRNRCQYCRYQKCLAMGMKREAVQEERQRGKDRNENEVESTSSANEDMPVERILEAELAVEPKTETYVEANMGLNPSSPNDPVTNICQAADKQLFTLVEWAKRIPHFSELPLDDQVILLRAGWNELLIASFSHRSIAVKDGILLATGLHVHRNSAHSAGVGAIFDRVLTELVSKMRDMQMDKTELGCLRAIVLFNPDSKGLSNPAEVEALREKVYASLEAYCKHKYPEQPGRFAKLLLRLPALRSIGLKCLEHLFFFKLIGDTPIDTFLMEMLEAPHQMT
Procedure, shortened: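 HeLa cells grown in DMEM high glucose with 10% FCS, seeded at 8000 cells/well 24 h before transfection, then switched to 0.5% charcoal-stripped FCS. Calcium phosphate co-transfection with pcDNA3-hFXR, pSG5-hRXR, a BSEP promoter-luciferase (pGL3basic) reporter and pRL-SV40. Test compound added in 0.1% DMSO in phenol red-free medium for 24 h. Dual-Glo luciferase read-out. Controls: 0.1% DMSO and 1 μM GW4064. Triplicates, four independent repeats.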

GST-CAR-LBD = GST-CAR-LBD (Homo sapiens, UniProt Q14994); test: TR-FRET coactivator binding assay for CAR; format: biochemical; conditions: CTA at 10 or 50 μM
Chain of GST-CAR-LBD (Q14994 109-352 limits assumed): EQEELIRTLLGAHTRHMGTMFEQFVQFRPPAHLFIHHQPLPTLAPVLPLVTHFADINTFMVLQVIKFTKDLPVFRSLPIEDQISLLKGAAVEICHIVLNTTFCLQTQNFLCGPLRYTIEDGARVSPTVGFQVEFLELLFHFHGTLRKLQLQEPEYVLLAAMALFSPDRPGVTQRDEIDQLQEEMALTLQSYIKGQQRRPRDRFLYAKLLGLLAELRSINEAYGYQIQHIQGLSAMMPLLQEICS

PPARγ-LBD = PPARγ-LBD (Homo sapiens, UniProt P37231); test: Fluorescence polarization coactivator binding assay; format: biochemical
Chain of PPARγ-LBD (P37231 238-503 limits assumed, species assumed): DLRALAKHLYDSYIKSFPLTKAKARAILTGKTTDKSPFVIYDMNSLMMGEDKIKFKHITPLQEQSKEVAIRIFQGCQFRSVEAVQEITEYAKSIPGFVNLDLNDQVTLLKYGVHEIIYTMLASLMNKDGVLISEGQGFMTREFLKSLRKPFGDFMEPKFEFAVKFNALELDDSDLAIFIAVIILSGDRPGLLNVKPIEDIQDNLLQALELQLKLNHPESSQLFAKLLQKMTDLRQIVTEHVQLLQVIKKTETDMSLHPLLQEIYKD
Procedure, shortened: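 Mix of PPARγ-LBD (5 μM), Texas Red-labelled DRIP2 coactivator peptide (7 nM) and rosiglitazone (5 μM). Held 3 h at room temperature, then fluorescence polarization read at Ex/Em 595/615 nm. Two independent experiments in quadruplicate.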

CYP24A1 [5] = conditions: at 7.5 μM; cited from earlier work
TRα-LBD = TRα-LBD (Homo sapiens, UniProt P10827); test: Fluorescence polarization coactivator binding assay; format: biochemical
Chain of TRα-LBD (P10827 148-410 isoform P10827-2 limits assumed): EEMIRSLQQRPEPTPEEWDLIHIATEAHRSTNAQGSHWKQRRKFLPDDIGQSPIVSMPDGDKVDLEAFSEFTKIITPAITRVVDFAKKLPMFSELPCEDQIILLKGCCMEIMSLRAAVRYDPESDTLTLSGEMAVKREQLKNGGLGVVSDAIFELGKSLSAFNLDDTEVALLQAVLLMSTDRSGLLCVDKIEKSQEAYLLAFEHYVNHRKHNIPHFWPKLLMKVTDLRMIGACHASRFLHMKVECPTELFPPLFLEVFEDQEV
Procedure, shortened: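 FP coactivator binding with TRα-LBD (1 μM), Texas Red-labelled SRC2–2 (7 nM) and triiodothyronine (100 nM). Incubated 3 h at room temperature; polarization read at 595/615 nm (Ex/Em). Two independent experiments, quadruplicate wells.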

ERβ-LBD = ERβ-LBD (Homo sapiens, UniProt Q92731); test: Fluorescence polarization coactivator binding assay; format: biochemical
Chain of ERβ-LBD (Q92731 264-498 limits assumed, species assumed): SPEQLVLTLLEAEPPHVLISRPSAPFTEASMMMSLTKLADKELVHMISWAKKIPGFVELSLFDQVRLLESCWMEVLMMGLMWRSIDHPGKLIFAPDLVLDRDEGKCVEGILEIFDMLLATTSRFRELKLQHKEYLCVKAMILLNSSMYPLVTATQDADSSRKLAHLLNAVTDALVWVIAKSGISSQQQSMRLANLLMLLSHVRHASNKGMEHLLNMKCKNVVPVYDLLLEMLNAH
Procedure, shortened: as §2

IL-1β [6] = test: RT-PCR of IL-1β in IFNγ/LPS-activated RAW264.7 macrophages; format: cell-based, mouse; conditions: INFγ/LPS activated RAW264.7, CTA 5 and 20 μM
LXR α = LXR α (Homo sapiens, UniProt Q13133); test: Gal4 hybrid reporter transcription assay in HEK293T cells; format: cell-based; conditions: 1 μM CTA, 16 h
Chain of LXR α (Q13133 209-447 limits assumed): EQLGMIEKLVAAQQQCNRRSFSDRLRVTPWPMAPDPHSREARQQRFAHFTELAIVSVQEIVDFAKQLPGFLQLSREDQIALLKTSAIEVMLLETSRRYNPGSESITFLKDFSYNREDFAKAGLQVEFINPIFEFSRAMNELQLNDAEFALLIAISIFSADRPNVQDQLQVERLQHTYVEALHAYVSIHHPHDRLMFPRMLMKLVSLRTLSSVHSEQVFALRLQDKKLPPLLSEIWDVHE
Procedure, shortened: as §1

AR-LBD = AR-LBD (Homo sapiens, UniProt P10275); test: Fluorescence polarization coactivator binding assay; format: biochemical
Chain of AR-LBD (P10275 669-900 limits assumed): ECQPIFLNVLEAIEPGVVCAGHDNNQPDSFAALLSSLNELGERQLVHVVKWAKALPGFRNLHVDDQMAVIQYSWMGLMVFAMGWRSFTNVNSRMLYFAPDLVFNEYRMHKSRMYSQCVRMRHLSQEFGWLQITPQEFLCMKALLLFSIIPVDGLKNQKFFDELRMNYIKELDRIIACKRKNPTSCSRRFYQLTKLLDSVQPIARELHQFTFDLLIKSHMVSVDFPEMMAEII
Procedure, shortened: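 Coactivator recruitment read by fluorescence polarization. AR-LBD at 5 μM with 7 nM Texas Red-labelled SRC2–3 peptide and 100 nM dihydrotestosterone. Incubated 3 h at room temperature, then read at Ex/Em 595/615 nm. Two independent experiments, each in quadruplicate.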

RXRα-LBD = RXRα-LBD (Homo sapiens, UniProt P19793); test: Fluorescence polarization coactivator binding assay; format: biochemical
Chain of RXRα-LBD (P19793 227-458 limits assumed): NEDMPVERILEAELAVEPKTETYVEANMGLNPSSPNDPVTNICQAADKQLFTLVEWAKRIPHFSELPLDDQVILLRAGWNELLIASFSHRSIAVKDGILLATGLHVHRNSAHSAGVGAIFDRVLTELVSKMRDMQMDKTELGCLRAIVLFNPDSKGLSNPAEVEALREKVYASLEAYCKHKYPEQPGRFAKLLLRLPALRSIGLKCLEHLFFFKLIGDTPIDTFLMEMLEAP
Procedure, shortened: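 RXRα-LBD (1 μM) combined with Texas Red-SRC2–3 peptide (7 nM) and bexarotene (2 μM). Incubated 3 h at room temperature; polarization detected at 595/615 nm. Two independent experiments, each in quadruplicate.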

VDR [7] = molecular target: T1, VDR; test: VDR-mediated transcription assay, CYP24A1-luciferase reporter in HEK293 cells; format: cell-based; conditions: HEK293, maximum reached before decrease due to toxicity
Procedure, shortened: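 HEK293 cells grown in DMEM high glucose with NEAA, 10 mM HEPES and 10% FBS. Transfected with VDR-CMV and CYP24A1 promoter-luciferase plasmids (Lipofectamine LTX/PLUS) for 16 h at 37 °C. Cells replated at 400,000 cells/mL onto Matrigel-treated 384-well plates for 4 h. […] Bright-Glo luminescence; n = 8; non-linear regression.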

RAW264.7 cells = test: Cytotoxicity on RAW264.7 cells, CellTiter-Glo; format: cell-based, mouse; conditions: RAW264.7, concentrations up to 100 μM
[8] = subcutaneous administration; cited from earlier work
[9] = molecular target: T2, Danio Rerio vitamin D receptor ligand binding domain (Danio rerio, UniProt Q9PTN2 156-453); test: crystal structure
T2 sequence (looked up): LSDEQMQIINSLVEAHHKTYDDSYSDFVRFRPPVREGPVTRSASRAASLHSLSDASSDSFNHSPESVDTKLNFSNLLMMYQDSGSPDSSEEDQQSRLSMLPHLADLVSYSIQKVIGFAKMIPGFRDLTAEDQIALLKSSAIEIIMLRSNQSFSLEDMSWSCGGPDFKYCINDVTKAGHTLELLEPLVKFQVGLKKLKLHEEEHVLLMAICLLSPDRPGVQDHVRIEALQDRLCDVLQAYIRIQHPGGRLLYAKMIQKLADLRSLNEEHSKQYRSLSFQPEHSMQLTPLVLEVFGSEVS

For `C=C1/C(=C\C=C2/CCC[C@]3(C)[C@@H]([C@H](C)CCCC(C)(C)O)CC[C@@H]23)C[C@@H](O)C[C@@H]1O` [1,25(OH)2D3, 1α,25-dihydroxyvitamin D3, reference compound], the “production of NO in comparison to vehicle” value (RAW264.7) was “reduced the production of NO” and the “IL-1β protein (HTRF)” value (IL-1β [1]) was “Reduced IL-1β protein”.

With `C=C1/C(=C\C=C2/CCC[C@]3(C)[C@@H]([C@H](C)CC(=O)O)CC[C@@H]23)C[C@@H](O)C[C@@H]1O` [CTA, (R)-3-((1R,3aS,7aR,E)-4-((Z)-2-((3S,5R)-3,5-dihydroxy-2-methylenecyclohexylidene)ethylidene)-7a-methyloctahydro-1H-inden-1-yl)butanoic acid] the “activation of thyroid receptor TRβ” value (TRβ-LBD) was “not activated”, the “activation of retinoic acid receptor” value (RARα) was “not activated” and the “iNOS gene transcription (RT-PCR)” value (iNOS) was “reduction of gene transcription was observed”. The “activation of liver X receptor β” value (LXR β) was “not activated”, the “expression of CYP24A1 in the presence of 1,25(OH)2D3” value (CYP24A1 [2]; Caco2, 18 h, co-treatment with 1,25(OH)2D3) was “strongly induced” and the “CYP24A1 upregulation compared to lithocholic acid at 10 μM” value (CYP24A1 [2]; intestinal cells (Caco2), CTA at 10 μM) was 100 fold. For the same molecule, the IC50 (VDR [3]) was 72.2 µM, the “activation of estrogen receptor ERα” value (ERα-LBD) was “not activated” and the “binding to PXR” value (GST-hPXR-LBD) was “did not bind”. For the same molecule, the “recruitment of SRC-1 to VDR LBD” value [4] was “induces recruitment of SRC-1”, the “LD50 (Cell-titer Glo viability)” value (HEK293 cells) was 96.0 µM and the “activation of farnesoid X receptor” value (hFXR) was “not activated”. The “induction of CAR-coactivator interactions” value (GST-CAR-LBD) was “did not bind to PXR or induce CAR-coactivator interactions”, the “activation of peroxisome proliferator-activated receptor” value (PPARγ-LBD) was “not activated” and the “CYP24A1 upregulation in DU145 cells” value (CYP24A1 [5]) was 9 fold. The “activation of thyroid receptor TRα” value (TRα-LBD) was “not activated”, the “activation of estrogen receptor ERβ” value (ERβ-LBD) was “not activated” and the “production of NO in comparison to vehicle” value (RAW264.7) was “significant reduction”. For the same molecule, the “IL-1β gene transcription (RT-PCR)” value (IL-1β [6]) was “reduction of gene transcription was observed”, the “activation of liver X receptor α” value (LXR α) was “not activated” and the “IL-1β protein (HTRF)” value (IL-1β [1]) was “Reduced IL-1β protein”. For the same molecule, the “activation of androgen receptor” value (AR-LBD) was “not activated”, the “activation of retinoid X receptor” value (RXRα-LBD) was “not activated” and the “level of activation of gene expression in comparison to 100 nM 1,25(OH)2D3” value (VDR [7]) was 30%. For the same molecule, the “cytotoxic effects (luminescence viability assay)” value (RAW264.7 cells) was “absence of any cytotoxic effects” and the antirachitic activity [8] was “antirachitic activity”.

With `C=C1/C(=C\C=C2/CCC[C@]3(C)[C@@H]([C@H](C)CC(=O)OC)CC[C@@H]23)C[C@@H](O)C[C@@H]1O` [CTA-ME, Methyl (R)-3-((1R,3aS,7aR,E)-4-((Z)-2-((3S,5R)-3,5-dihydroxy-2-methylenecyclohexylidene)ethylidene)-7a-methyloctahydro-1H-inden-1-yl)butanoate] the IC50 (VDR [3]) was 8.16 µM, the “LD50 (Cell-titer Glo viability)” value (HEK293 cells) was 13.9 µM and the “level of activation of gene expression in comparison to 100 nM 1,25(OH)2D3” value (VDR [7]) was 30%. The antirachitic activity [8] was “antirachitic activity”.

NHPMLMNLLKDN [coactivator MED1 NR2 peptide]: binds [9].
